Measurements as given in ChEMBL document CHEMBL4184148 (Bioorg Med Chem Lett, 2017).
The source made the active and inactive calls. No cut-off for these calls is given here.

What was measured:
Aurora kinase B [1] = target: T1, Aurora kinase B (Homo sapiens, UniProt Q96GD4); assay: Inhibition of Aurora B in human HCT116 cells assessed as reduction in histone H3 phosphorylation at S10 residues after 4 hrs by Western blot analysis; assay type: cell-based
How it was run: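 Cells were exposed to compound in dose-response for 4 h, then lysed for western blotting of histone H3 pS10. The cellular EC50 was derived from the dose-response curves. Three replicate experiments were run.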

PC-3 = assay: Cytotoxicity against human PC3 cells assessed as reduction in cell viability after 72 hrs by CellTiter-Glo assay; assay type: functional, cell-based; details: PC-3, 72 h
How it was run: (§1)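 Cells were treated across a dose-response range for 72 h, and viability was read by CellTiter-Glo luminescence. Measurements were made in triplicate and reported with standard error.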

HCT-116 [2] = assay: Induction of cell cycle arrest in human HCT116 cells assessed as accumulation of 4N DNA content at 500 nM after 48 hrs by propidium iodide staining-based flow cytometry; assay type: functional
Aurora kinase B [3] = target: T1, Aurora kinase B; assay: Inhibition of recombinant full length His-tagged human Aurora B expressed in baculovirus expression system by Z'LYTE assay
How it was run: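 Z'LYTE biochemical kinase assay run at the Km ATP concentration for each kinase. IC50 was determined and reported ± standard error.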

HeLa = assay: Cytotoxicity against human HeLa cells assessed as reduction in cell viability after 72 hrs by CellTiter-Glo assay; assay type: functional, cell-based; how it was run: as §1
Aurora kinase C = target: T2, Aurora kinase C (Homo sapiens, UniProt Q9UQB9); assay: Inhibition of recombinant full length GST-tagged human Aurora C expressed in baculovirus expression system by Z'LYTE assay
T2 sequence (Q9UQB9 whole entry): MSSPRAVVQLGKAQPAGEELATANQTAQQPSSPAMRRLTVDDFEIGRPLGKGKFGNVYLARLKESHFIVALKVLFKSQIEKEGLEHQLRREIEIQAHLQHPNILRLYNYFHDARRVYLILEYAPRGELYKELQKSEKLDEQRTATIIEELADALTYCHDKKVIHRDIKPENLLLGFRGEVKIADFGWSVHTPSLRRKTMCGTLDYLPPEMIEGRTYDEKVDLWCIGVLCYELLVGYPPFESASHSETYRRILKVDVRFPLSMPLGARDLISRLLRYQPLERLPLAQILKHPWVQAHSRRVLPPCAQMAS
How it was run: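 Biochemical IC50 from a Z'LYTE kinase assay, with ATP at the Km for each kinase. Values are reported with standard error.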

HEK293 = assay: Cytotoxicity against human HEK293 cells assessed as reduction in cell viability after 72 hrs by CellTiter-Glo assay; assay type: cell-based; details: HEK293, 72 h; how it was run: as §1
HCT-116 [4] = assay: Cytotoxicity against human HCT116 cells assessed as reduction in cell viability after 72 hrs by CellTiter-Glo assay; assay type: functional, cell-based; details: HCT-116, 72 h; how it was run: as §1

T1 sequence (Q96GD4 whole entry): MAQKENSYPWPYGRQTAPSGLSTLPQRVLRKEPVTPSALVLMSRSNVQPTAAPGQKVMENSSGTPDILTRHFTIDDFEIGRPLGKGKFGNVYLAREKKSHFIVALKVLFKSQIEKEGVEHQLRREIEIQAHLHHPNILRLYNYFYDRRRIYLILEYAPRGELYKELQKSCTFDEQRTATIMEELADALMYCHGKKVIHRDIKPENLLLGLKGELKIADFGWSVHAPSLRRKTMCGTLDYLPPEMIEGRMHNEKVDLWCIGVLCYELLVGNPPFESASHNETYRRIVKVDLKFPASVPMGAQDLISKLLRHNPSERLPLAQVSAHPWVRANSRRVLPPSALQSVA

EC50 (Aurora kinase B [1]): 27 nM
IC50 (Aurora kinase B [3]): 34 nM
IC50 (Aurora kinase C): 91 nM
SMILES: CCOC(=O)c1[nH]cc2c1NC1=C(C(=O)CCC1)[C@H]2c1cccc(Oc2nc3ccccc3[nH]2)c1
IC50 (PC-3): > 10000 nM
Activity (HCT-116 [2]): Active
IC50 (HeLa): 6.11 nM
IC50 (HEK293): 5860 nM
IC50 (HCT-116 [4]): 3710 nM
